Tests used:
[1] = Inhibition of Brucella suis beta-carbonic anhydrase 1 incubated for 15 mins prior to testing by stopped-flow CO2 hydration assay
Method in brief: (§1)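 Stopped-flow CO2 hydration; 0.2 mM phenol red read at 557 nm in 10 mM Hepes pH 7.4, 10 mM Tris-HCl, 0.1 M NaSO4; CO2 1.7–17 mM. Inhibitor (10 mM water stock, diluted down to 0.01 nM) preincubated with enzyme 15 min at room temperature. Initial rates from at least six traces of the first 5–10% of reaction, over 10–100 s, with uncatalysed rates subtracted.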

[2] = Selectivity ratio of Ki for human alpha-carbonic anhydrase 1 to Ki for Brucella suis beta-carbonic anhydrase 1
[3] = Inhibition of Cryptococcus neoformans beta-carbonic anhydrase incubated for 15 mins prior to testing by stopped-flow CO2 hydration assay
Method in brief: (§2)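 CO2 was 1.7–17 mM. Initial rates were taken from at least six traces of the first 5–10% of reaction over 10–100 s, with uncatalysed rates subtracted. Inhibitor dilutions were in water down to 0.01 nM, preincubated with enzyme 15 min at room temperature.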

[4] = Selectivity ratio of Ki for human alpha-carbonic anhydrase 1 to Ki for Leishmania donovani chagasi beta-carbonic anhydrase
Method in brief: (§3)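 Ki ratio, human CA isoform Ki divided by pathogen β-CA Ki, used as an index of selectivity for the pathogen enzyme over the human enzyme.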

[5] = Selectivity ratio of Ki for human alpha-carbonic anhydrase 2 to Ki for Brucella suis beta-carbonic anhydrase 1
[6] = Inhibition of Leishmania donovani chagasi beta-carbonic anhydrase incubated for 15 mins prior to testing by stopped-flow CO2 hydration assay; method in brief: as §2
[7] = Selectivity ratio of Ki for human alpha-carbonic anhydrase 2 to Ki for Leishmania donovani chagasi beta-carbonic anhydrase; method in brief: as §3
[8] = Selectivity ratio of Ki for human alpha-carbonic anhydrase 2 to Ki for Cryptococcus neoformans beta-carbonic anhydrase; method in brief: as §3
[9] = Selectivity ratio of Ki for human alpha-carbonic anhydrase 2 to Ki for Brucella suis beta-carbonic anhydrase 2
[10] = Selectivity ratio of Ki for human alpha-carbonic anhydrase 1 to Ki for Cryptococcus neoformans beta-carbonic anhydrase; method in brief: as §3
[11] = Selectivity ratio of Ki for human alpha-carbonic anhydrase 1 to Ki for Brucella suis beta-carbonic anhydrase 2
[12] = Inhibition of Brucella suis beta-carbonic anhydrase 2 incubated for 15 mins prior to testing by stopped-flow CO2 hydration assay; method in brief: as §1
Brucella suis [13] = assay: Potency index, ratio of benzolamide Ki to compound Ki for Brucella suis beta-carbonic anhydrase 2
Brucella suis [14] = assay: Potency index, ratio of dichlorphenamide Ki to compound Ki for Brucella suis beta-carbonic anhydrase 1
Brucella suis [15] = assay: Potency index, ratio of benzolamide Ki to compound Ki for Brucella suis beta-carbonic anhydrase 1
Brucella suis [16] = assay: Potency index, ratio of acetazolamide Ki to compound Ki for Brucella suis beta-carbonic anhydrase 2
Brucella suis [17] = assay: Potency index, ratio of dichlorphenamide Ki to compound Ki for Brucella suis beta-carbonic anhydrase 2
Brucella suis [18] = assay: Potency index, ratio of acetazolamide Ki to compound Ki for Brucella suis beta-carbonic anhydrase 1

NS(=O)(=O)c1ccc(/N=C/c2ccc(-c3ccccn3)cc2)cc1
Ki [1]: 940 nM | Ratio Ki [2]: 4.6 | Ki [3]: 21.7 nM | Ratio Ki [4]: 3.5 | Ratio Ki [5]: 0.7 | Ki [6]: 1250 nM | Ratio Ki [7]: 0.5 | Ratio Ki [8]: 31.4 | Ratio Ki [9]: 2.7 | Ratio Ki [10]: 202 | Ratio Ki [11]: 17.1 | Ki [12]: 255 nM

NS(=O)(=O)c1ccc(CC/N=C/c2c[nH]c3ccc(Br)cc23)cc1
Ki [1]: 24.9 nM | Ratio Ki [2]: 70.2 | Ratio Ki (Brucella suis [13]): 100 | Ratio Ki (Brucella suis [14]): 2 | Ratio Ki (Brucella suis [15]): 2 | Ratio Ki (Brucella suis [16]): 100 | Ki [3]: 0.95 nM | Ratio Ki [4]: 0.9 | Ratio Ki [5]: 23.9 | Ki [6]: 2030 nM | Ratio Ki [7]: 0.3 | Ratio Ki [8]: 627 | Ratio Ki [9]: 243 | Ratio Ki [10]: 1840 | Ratio Ki (Brucella suis [17]): 100 | Ratio Ki (Brucella suis [18]): 2 | Ratio Ki [11]: 714 | Ki [12]: 2.45 nM

NS(=O)(=O)c1ccc(CC/N=C/c2ccc(Br)cc2O)cc1
Ki [1]: 761 nM | Ratio Ki [2]: 5.6 | Ratio Ki (Brucella suis [13]): 10 | Ratio Ki (Brucella suis [16]): 10 | Ki [3]: 22.3 nM | Ratio Ki [4]: 2.1 | Ratio Ki [5]: 0.9 | Ki [6]: 1980 nM | Ratio Ki [7]: 0.3 | Ratio Ki [8]: 29.9 | Ratio Ki [9]: 20.8 | Ratio Ki [10]: 190 | Ratio Ki (Brucella suis [17]): 10 | Ratio Ki [11]: 132 | Ki [12]: 32 nM

NS(=O)(=O)c1ccc(CC/N=C/c2ccc(-c3ccccn3)cc2)cc1
Ki [1]: 529 nM | Ratio Ki [2]: 2.5 | Ratio Ki (Brucella suis [13]): 10 | Ratio Ki (Brucella suis [16]): 10 | Ki [3]: 19.2 nM | Ratio Ki [4]: 1.1 | Ratio Ki [5]: 0.8 | Ki [6]: 1240 nM | Ratio Ki [7]: 0.3 | Ratio Ki [8]: 20.9 | Ratio Ki [9]: 16.3 | Ratio Ki [10]: 69.9 | Ratio Ki (Brucella suis [17]): 10 | Ratio Ki [11]: 54.2 | Ki [12]: 24.8 nM

NS(=O)(=O)c1ccc(/N=C/c2ccco2)c(F)c1
Ki [1]: 308 nM | Ratio Ki [2]: 0.8 | Ratio Ki (Brucella suis [16]): 2 | Ki [3]: 11.6 nM | Ratio Ki [4]: 1.5 | Ratio Ki [5]: 0.2 | Ki [6]: 168 nM | Ratio Ki [7]: 0.4 | Ratio Ki [8]: 5.5 | Ratio Ki [9]: 0.4 | Ratio Ki [10]: 21.3 | Ratio Ki [11]: 1.5 | Ki [12]: 162 nM

NS(=O)(=O)c1ccc(/N=C/c2ccc(-c3ccccc3)cc2)c(F)c1
Ki [1]: 523 nM | Ratio Ki [2]: 2.9 | Ratio Ki (Brucella suis [16]): 2 | Ki [3]: 9.5 nM | Ratio Ki [4]: 9.7 | Ratio Ki [5]: 1 | Ki [6]: 155 nM | Ratio Ki [7]: 3.2 | Ratio Ki [8]: 52.4 | Ratio Ki [9]: 3.1 | Ratio Ki [10]: 159 | Ratio Ki [11]: 9.4 | Ki [12]: 161 nM

N#Cc1ccc(/C=N/CCc2ccc(S(N)(=O)=O)cc2)cc1
Ki [1]: 85.2 nM | Ratio Ki [2]: 25.7 | Ratio Ki (Brucella suis [13]): 100 | Ratio Ki (Brucella suis [16]): 100 | Ki [3]: 20.6 nM | Ratio Ki [4]: 1.6 | Ratio Ki [5]: 8.4 | Ki [6]: 1400 nM | Ratio Ki [7]: 0.5 | Ratio Ki [8]: 34.6 | Ratio Ki [9]: 215 | Ratio Ki [10]: 106 | Ratio Ki (Brucella suis [17]): 100 | Ratio Ki [11]: 662 | Ki [12]: 3.31 nM

COc1ccc(/C=N/CCc2ccc(S(N)(=O)=O)cc2)c(O)c1
Ki [1]: 110 nM | Ratio Ki [2]: 40.2 | Ratio Ki (Brucella suis [13]): 10 | Ratio Ki (Brucella suis [16]): 10 | Ki [3]: 17 nM | Ratio Ki [4]: 23.2 | Ratio Ki [5]: 6.4 | Ki [6]: 190 nM | Ratio Ki [7]: 3.7 | Ratio Ki [8]: 40.9 | Ratio Ki [9]: 31.8 | Ratio Ki [10]: 258 | Ratio Ki (Brucella suis [17]): 10 | Ratio Ki [11]: 201 | Ki [12]: 21.9 nM

NS(=O)(=O)c1ccc(CC/N=C/c2ccc(-c3ccccc3)cc2)cc1
Ki [1]: 59.7 nM | Ratio Ki [2]: 117 | Ratio Ki (Brucella suis [13]): 10 | Ratio Ki (Brucella suis [16]): 10 | Ki [3]: 1.44 nM | Ratio Ki [4]: 12.9 | Ratio Ki [5]: 11.7 | Ki [6]: 542 nM | Ratio Ki [7]: 1.3 | Ratio Ki [8]: 487 | Ratio Ki [9]: 46.5 | Ratio Ki [10]: 4860 | Ratio Ki (Brucella suis [17]): 10 | Ratio Ki [11]: 465 | Ki [12]: 15.1 nM

COc1cc([N+](=O)[O-])ccc1/C=N/CCc1ccc(S(N)(=O)=O)cc1
Ki [1]: 330 nM | Ratio Ki [2]: 0.7 | Ratio Ki (Brucella suis [16]): 2 | Ki [3]: 21.2 nM | Ratio Ki [4]: 0.1 | Ratio Ki [5]: 0.5 | Ki [6]: 1940 nM | Ratio Ki [7]: 0.09 | Ratio Ki [8]: 7.9 | Ratio Ki [9]: 1 | Ratio Ki [10]: 10.1 | Ratio Ki [11]: 1.3 | Ki [12]: 163 nM

CSc1ccc(/C=N/CCc2ccc(S(N)(=O)=O)cc2)cc1
Ki [1]: 79.4 nM | Ratio Ki [2]: 37 | Ratio Ki (Brucella suis [13]): 10 | Ratio Ki (Brucella suis [16]): 10 | Ki [3]: 21.8 nM | Ratio Ki [4]: 13.6 | Ratio Ki [5]: 8.9 | Ki [6]: 216 nM | Ratio Ki [7]: 3.3 | Ratio Ki [8]: 32.5 | Ratio Ki [9]: 24.7 | Ratio Ki [10]: 135 | Ratio Ki (Brucella suis [17]): 10 | Ratio Ki [11]: 102 | Ki [12]: 28.7 nM

NS(=O)(=O)c1ccc(CC/N=C/c2c(F)c(F)cc(F)c2F)cc1
Ki [1]: 29.2 nM | Ratio Ki [2]: 90.1 | Ratio Ki (Brucella suis [13]): 100 | Ratio Ki (Brucella suis [14]): 2 | Ratio Ki (Brucella suis [15]): 2 | Ratio Ki (Brucella suis [16]): 100 | Ki [3]: 2.26 nM | Ratio Ki [4]: 24.5 | Ratio Ki [5]: 22.3 | Ki [6]: 107 nM | Ratio Ki [7]: 6.1 | Ratio Ki [8]: 288 | Ratio Ki [9]: 255 | Ratio Ki [10]: 1160 | Ratio Ki (Brucella suis [17]): 100 | Ratio Ki (Brucella suis [18]): 2 | Ratio Ki [11]: 1030 | Ki [12]: 2.56 nM

NS(=O)(=O)c1ccc(/N=C/c2ccccc2)c(F)c1
Ki [1]: 11.5 nM | Ratio Ki [2]: 43.2 | Ratio Ki (Brucella suis [13]): 100 | Ratio Ki (Brucella suis [14]): 2 | Ratio Ki (Brucella suis [15]): 2 | Ratio Ki (Brucella suis [16]): 100 | Ki [3]: 0.56 nM | Ratio Ki [4]: < 0.2 | Ratio Ki [5]: 61.5 | Ki [6]: > 2500 nM | Ratio Ki [7]: 0.3 | Ratio Ki [8]: 1270 | Ratio Ki [9]: 307 | Ratio Ki [10]: 891 | Ratio Ki (Brucella suis [17]): 100 | Ratio Ki (Brucella suis [18]): 2 | Ratio Ki [11]: 216 | Ki [12]: 2.31 nM

NS(=O)(=O)c1ccc(CC/N=C/c2ccc(S(=O)(=O)O)o2)cc1
Ki [1]: 682 nM | Ratio Ki [2]: 4.2 | Ratio Ki (Brucella suis [13]): 10 | Ratio Ki (Brucella suis [16]): 10 | Ki [3]: 12.1 nM | Ratio Ki [4]: 2 | Ratio Ki [5]: 0.7 | Ki [6]: 1430 nM | Ratio Ki [7]: 0.3 | Ratio Ki [8]: 38.5 | Ratio Ki [9]: 18.1 | Ratio Ki [10]: 236 | Ratio Ki (Brucella suis [17]): 10 | Ratio Ki [11]: 111 | Ki [12]: 25.7 nM

NS(=O)(=O)c1ccc(/N=C/c2csc3ccccc23)cc1
Ki [1]: 1030 nM | Ratio Ki [2]: 3 | Ki [3]: 16.7 nM | Ratio Ki [4]: 2.1 | Ratio Ki [5]: 0.6 | Ki [6]: 1420 nM | Ratio Ki [7]: 0.5 | Ratio Ki [8]: 39.8 | Ratio Ki [9]: 3.2 | Ratio Ki [10]: 183 | Ratio Ki [11]: 14.8 | Ki [12]: 207 nM

NS(=O)(=O)c1ccc(/N=C/c2ccc(Br)cc2O)cc1
Ki [1]: 625 nM | Ratio Ki [2]: 6.9 | Ratio Ki (Brucella suis [13]): 10 | Ratio Ki (Brucella suis [16]): 10 | Ki [3]: 16.9 nM | Ratio Ki [4]: < 1.7 | Ratio Ki [5]: 1.1 | Ki [6]: > 2500 nM | Ratio Ki [7]: < 0.3 | Ratio Ki [8]: 41.9 | Ratio Ki [9]: 29.9 | Ratio Ki [10]: 256 | Ratio Ki (Brucella suis [17]): 10 | Ratio Ki [11]: 183 | Ki [12]: 23.7 nM

NS(=O)(=O)c1ccc(CC/N=C/c2cccc(Br)c2O)cc1
Ki [1]: 45.1 nM | Ratio Ki [2]: 118 | Ratio Ki (Brucella suis [13]): 10 | Ratio Ki (Brucella suis [16]): 10 | Ki [3]: 15.7 nM | Ratio Ki [4]: 4.2 | Ratio Ki [5]: > 222 | Ki [6]: 1270 nM | Ratio Ki [7]: > 7.9 | Ratio Ki [8]: > 637 | Ratio Ki [9]: > 412 | Ratio Ki [10]: 340 | Ratio Ki (Brucella suis [17]): 10 | Ratio Ki [11]: 220 | Ki [12]: 24.3 nM

Reference: ChEMBL document CHEMBL3596191, “Inhibition studies of bacterial, fungal and protozoan β-class carbonic anhydrases with Schiff bases incorporating sulfonamide moieties” (Bioorg Med Chem, 2015)
